Assay results as given in ChEMBL document CHEMBL1128383, “Potent, orally active, competitive N-methyl-D-aspartate (NMDA) receptor antagonists are substrates for a neutral amino acid uptake system in Chinese hamster ovary cells” (J Med Chem, 1995).

Assays:
[1] = molecular target: T1, Glutamate NMDA receptor (Rattus norvegicus) (UniProt P35439+Q00959+Q00960+Q00961+Q62645+Q8VHN2+Q9R1M7); experiment: (§1) Inhibition of NMDA receptor binding affinity in rat brain synaptosomal membrane using [3H]glutamate as radioligand; format: cell membranes; settings: concentration not given here
How it was run: (§2)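 Displacement of radioligand ([3H]glutamate, [3H]glycine or [3H]CGP 39653) from rat cortex synaptosomal membranes. IC50 values are means of at least two experiments, each run in triplicate.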

[2] = molecular target: T1, Glutamate NMDA receptor (Rattus norvegicus); experiment: (§3) Inhibition of receptor binding affinity in rat brain synaptosomal membrane was determined by [3H]-CGP- 39653 as radioligand; format: cell membranes; settings: concentration not given here; how it was run: as §2
[3] = molecular target: T1, Glutamate NMDA receptor (Rattus norvegicus); experiment: (§4) Inhibition of NMDA receptor binding affinity in rat brain synaptosomal membrane using [3H]glycine as radioligand; format: cell membranes; settings: concentration not given here; how it was run: as §2
Glutamate NMDA receptor [4] = experiment: as §4; format: cell membranes; how it was run: as §2
Mus musculus [5] = experiment: Maximal electroshock (MES) results in mice by iv administration of 10 mg/kg expressed as number of animals protected by total 5 animals tested after 15 min was reported; format: functional
How it was run: (§5)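 Adult male CF-1 mice (18–24 g) dosed iv, mg/kg. At 15 min, 1 h and 2 h after dosing, a 60 Hz sinusoidal current (50 mA base to peak, 0.2 s) is applied through corneal electrodes smeared with electrolyte jelly. Protection means no tonic hindlimb extension. Ataxia is scored by inverted screen. Data are expressed as animals affected per animals tested, 5 per group.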

Mus musculus [6] = experiment: Maximal electroshock (MES) results in mice by iv administration of 10 mg/kg expressed as number of animals ataxia by total 5 animals tested after 1 hr was reported; format: functional; how it was run: as §5
Glutamate NMDA receptor [7] = experiment: as §3; format: cell membranes; how it was run: as §2
Mus musculus [8] = experiment: Maximal electroshock (MES) results in mice by iv administration of 10 mg/kg expressed as number of animals ataxia by total 5 animals tested after 15 min was reported; format: functional; how it was run: as §5
Glutamate NMDA receptor [9] = experiment: as §1; format: cell membranes; how it was run: as §2
Mus musculus [10] = experiment: Maximal electroshock (MES) results in mice by iv administration of 10 mg/kg expressed as number of animals protected by total 5 animals tested after 2 hr was reported; format: functional; how it was run: as §5
Mus musculus [11] = experiment: Maximal electroshock (MES) results in mice by iv administration of 10 mg/kg expressed as number of animals protected by total 5 animals tested after 1 hr was reported; format: functional; how it was run: as §5
Mus musculus [12] = experiment: Maximal electroshock (MES) results in mice by iv administration of 10 mg/kg expressed as number of animals ataxia by total 5 animals tested after 2 hr was reported; format: functional; how it was run: as §5
Mus musculus [13] = experiment: Maximal electroshock (MES) results in mice by iv administration of 30 mg/kg expressed as number of animals protected by total 5 animals tested after 2 hr was reported; format: functional; how it was run: as §5
Mus musculus [14] = experiment: Maximal electroshock (MES) results in mice by iv administration of 30 mg/kg expressed as number of animals ataxia by total 5 animals tested after 15 min was reported; format: functional; how it was run: as §5
Mus musculus [15] = experiment: Maximal electroshock (MES) results in mice by iv administration of 30 mg/kg expressed as number of animals protected by total 5 animals tested after 15 min was reported; format: functional; how it was run: as §5
Mus musculus [16] = experiment: Maximal electroshock (MES) results in mice by iv administration of 30 mg/kg expressed as number of animals ataxia by total 5 animals tested after 2 hr was reported; format: functional; how it was run: as §5
Mus musculus [17] = experiment: Maximal electroshock (MES) results in mice by iv administration of 10 mg/kg expressed as number of animals protected by number of animals tested after 1 hr was reported; format: functional; how it was run: as §5
Mus musculus [18] = experiment: Maximal electroshock (MES) results in mice by iv administration of 10 mg/kg expressed as number of animals ataxia by number of animals tested after 15 min was reported; format: functional; how it was run: as §5
Mus musculus [19] = experiment: Maximal electroshock (MES) results in mice by iv administration of 30 mg/kg expressed as number of animals ataxia by total 5 animals tested after 1 hr was reported; format: functional; how it was run: as §5
Mus musculus [20] = experiment: Maximal electroshock (MES) results in mice by iv administration of 10 mg/kg expressed as number of animals ataxia by number of animals tested after 1 hr was reported; format: functional; how it was run: as §5
Mus musculus [21] = experiment: Maximal electroshock (MES) results in mice by iv administration of 30 mg/kg expressed as number of animals protected by total 5 animals tested after 1 hr was reported; format: functional; how it was run: as §5
Mus musculus [22] = experiment: Maximal electroshock (MES) results in mice by iv administration of 10 mg/kg expressed as number of animals protected by number of animals tested after 15 min was reported; format: functional; how it was run: as §5
Mus musculus [23] = experiment: Maximal electroshock (MES) results in mice by iv administration of 1 mg/kg expressed as number of animals protected by total 5 animals tested after 2 hr was reported; format: functional; how it was run: as §5
Mus musculus [24] = experiment: Maximal electroshock (MES) results in mice by iv administration of 0.3 mg/kg expressed as number of animals protected by total 5 animals tested after 2 hr was reported; format: functional; how it was run: as §5
Mus musculus [25] = experiment: Maximal electroshock (MES) results in mice by iv administration of 1 mg/kg expressed as number of animals protected by total 5 animals tested after 15 min was reported; format: functional; how it was run: as §5
Mus musculus [26] = experiment: Maximal electroshock (MES) results in mice by iv administration of 1 mg/kg expressed as number of animals ataxia by total 5 animals tested after 1 hr was reported; format: functional; how it was run: as §5
Mus musculus [27] = experiment: Maximal electroshock (MES) results in mice by iv administration of 0.3 mg/kg expressed as number of animals protected by total 5 animals tested after 15 min was reported; format: functional; how it was run: as §5
Mus musculus [28] = experiment: Maximal electroshock (MES) results in mice by iv administration of 0.3 mg/kg expressed as number of animals ataxia by total 5 animals tested after 2 hr was reported; format: functional; how it was run: as §5
Mus musculus [29] = experiment: Maximal electroshock (MES) results in mice by iv administration of 0.3 mg/kg expressed as number of animals protected by total 5 animals tested after 1 hr was reported; format: functional; how it was run: as §5
Mus musculus [30] = experiment: Maximal electroshock (MES) results in mice by iv administration of 0.3 mg/kg expressed as number of animals ataxia by number of animals tested after 1 hr was reported; format: functional; how it was run: as §5
Mus musculus [31] = experiment: Maximal electroshock (MES) results in mice by iv administration of 1 mg/kg expressed as number of animals ataxia by total 5 animals tested after 15 min was reported; format: functional; how it was run: as §5
Mus musculus [32] = experiment: Maximal electroshock (MES) results in mice by iv administration of 1 mg/kg expressed as number of animals ataxia by total 5 animals tested after 2 hr was reported; format: functional; how it was run: as §5
Mus musculus [33] = experiment: Maximal electroshock (MES) results in mice by iv administration of 1 mg/kg expressed as number of animals protected by total 5 animals tested after 1 hr was reported; format: functional; how it was run: as §5
Mus musculus [34] = experiment: Maximal electroshock (MES) results in mice by iv administration of 0.3 mg/kg expressed as number of animals ataxia by total 5 animals tested after 15 min was reported; format: functional; how it was run: as §5

N[C@H](Cc1cccc(-c2ccccc2)c1)C(=O)O
inhibition [1]: 90%
inhibition [2]: 100%
inhibition [3]: 81%

N[C@H](Cc1cc(CP(=O)(O)O)cc(-c2ccccc2)c1)C(=O)O
IC50 (Glutamate NMDA receptor [4]): > 200 µM
Protected (Mus musculus [5]): 0
Ataxia (Mus musculus [6]): 0
IC50 (Glutamate NMDA receptor [7]): 5.21 µM
Ataxia (Mus musculus [8]): 0
IC50 (Glutamate NMDA receptor [9]): 13.5 µM
Protected (Mus musculus [10]): 0
Protected (Mus musculus [11]): 0
Ataxia (Mus musculus [12]): 0

N[C@H](Cc1cc(CP(=O)(O)O)cc(-c2cccc3ccccc23)c1)C(=O)O
Protected (Mus musculus [13]): 5
Ataxia (Mus musculus [14]): 1
Protected (Mus musculus [15]): 3
IC50 (Glutamate NMDA receptor [7]): 0.25 µM
Ataxia (Mus musculus [16]): 0
Protected (Mus musculus [17]): 0
IC50 (Glutamate NMDA receptor [9]): 0.32 µM
Protected (Mus musculus [10]): 1
Ataxia (Mus musculus [18]): 0
Ataxia (Mus musculus [19]): 0
Ataxia (Mus musculus [20]): 0
Protected (Mus musculus [21]): 3
Protected (Mus musculus [22]): 0
Ataxia (Mus musculus [12]): 0

N[C@@H](Cc1cc(CP(=O)(O)O)cc(-c2ccc3ccccc3c2)c1)C(=O)O
Protected (Mus musculus [23]): 5
Protected (Mus musculus [24]): 2
Protected (Mus musculus [25]): 1
Ataxia (Mus musculus [26]): 1
Protected (Mus musculus [27]): 1
Ataxia (Mus musculus [28]): 0
Protected (Mus musculus [29]): 0
IC50 (Glutamate NMDA receptor [7]): 0.012 µM
IC50 (Glutamate NMDA receptor [9]): 0.014 µM
Ataxia (Mus musculus [30]): 0
Ataxia (Mus musculus [31]): 0
Ataxia (Mus musculus [32]): 0
Protected (Mus musculus [33]): 5
Ataxia (Mus musculus [34]): 0

N[C@@H](Cc1cc(-c2ccccc2)cc(CP(=O)(O)O)c1[N+](=O)[O-])C(=O)O
IC50 (Glutamate NMDA receptor [4]): 11.5 µM
IC50 (Glutamate NMDA receptor [7]): 1.08 µM
IC50 (Glutamate NMDA receptor [9]): 2.3 µM
